Source: PubChem (several laboratories)
MrgX1 antagonist: human MrgX1 receptor antagonism, primary screen. Q96LB2. MRGX1-HEK293 calcium flux, Fluo-4, BAM8-22 antagonism; active compounds read low. B-score at 10 µM. 1.3% of 310,000 active. AID 588676;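 active = calcium-response B-score plate-corrected more than 3 library SD below zero, starting fluorescence within 5 deviations, no agonist response on first addition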;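 note: peak minus trough fluorescence over baseline after final BAM8-22 challenge near maximal dose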
PHOSPHO1 inh: blocks human PHOSPHO1 phosphatase activity; Q8TCT1; recombinant PHOSPHO1, absorbance phosphatase assay; inhibition, % at 13.3 µM; 1.1% of 290,000 active; in the data active = inhibition above about 60%
Target sequence (Q8TCT1 whole entry, looked up): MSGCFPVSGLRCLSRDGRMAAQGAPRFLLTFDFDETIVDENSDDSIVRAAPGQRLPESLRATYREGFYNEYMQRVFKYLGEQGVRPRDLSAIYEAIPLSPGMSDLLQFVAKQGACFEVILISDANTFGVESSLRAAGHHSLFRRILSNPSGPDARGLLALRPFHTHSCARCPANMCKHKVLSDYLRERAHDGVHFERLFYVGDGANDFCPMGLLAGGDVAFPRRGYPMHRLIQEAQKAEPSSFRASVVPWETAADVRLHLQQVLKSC
MrgX1 PAM: human MrgX1 positive allosteric modulation, primary screen. MrgX1-HEK293, Fluo-4 calcium flux, FDSS; active compounds read high. B-score at 10 µM. 0.63% of 310,000 active;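 active = plate-corrected calcium response at least 3 library SD above typical, normal starting fluorescence, not activating the receptor alone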;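 note: compound read alongside a low EC10 to EC30 dose of BAM8-22 agonist; peak minus trough fluorescence over baseline measured at the second addition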
RGS4 act: potentiators or activators of RGS4. HEK293 M3R/inducible RGS4, carbachol calcium flux Fluo4; active compounds read low. B-score at 10 µM. 0.92% of 310,000 active. AID 463111;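 active = B-score of the integrated calcium signal more than 4 SD below the library mean, with starting fluorescence not abnormally high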;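 note: negative B-score means reduced calcium response which marks RGS4 activation or potentiation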
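Assay system: HEK293 FlpIn-TREx cells, stable M3R, doxycycline-inducible RGS4 / Probe or stimulus: carbachol, ECmax concentration / Times: overnight RGS4 induction, 30 min dye load 37 °C, 20 min compound RT / Signal: kinetic calcium fluorescence imaging with Fluo4-AM dye, 2 µM / Measure: Agonist-evoked peak-minus-minimum fluorescence over baseline, integrated ratio, B score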
RGS4 inh: human RGS4 inhibition; HEK293 M3R/RGS4 inducible, Fluo-4 calcium flux; active compounds read high; triggered by carbachol at its EC20; B-score at 10 µM; 0.45% of 310,000 active; AID 463165;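 active = B-score, a plate-corrected calcium signal, over three deviations above library mean, with baseline fluorescence within five deviations of library mean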;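 note: RGS4 expression induced by doxycycline in cells with stable M3 receptor; B-score is computed from the integrated fluorescence ratio over baseline after carbachol; higher B-score means a larger calcium signal and so more RGS4 inhibition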
Target sequence (P49798 whole entry, looked up): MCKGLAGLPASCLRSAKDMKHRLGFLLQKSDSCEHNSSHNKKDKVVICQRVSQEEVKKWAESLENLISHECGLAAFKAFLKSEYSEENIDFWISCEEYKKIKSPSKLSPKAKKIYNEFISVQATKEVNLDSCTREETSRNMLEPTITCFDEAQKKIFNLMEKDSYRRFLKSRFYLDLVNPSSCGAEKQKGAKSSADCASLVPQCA
MrgX1 ag: human MrgX1 receptor agonism, primary screen; Q96LB2; MrgX1-HEK293 cells, Fluo-4 calcium fluorescence, agonist mode; active compounds read high; B-score at 10 µM; 0.44% of 310,000 active; AID 588627;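 active = calcium response B-score plate-corrected fluorescence ratio at least 3 library SD, with starting fluorescence B-score inside 5 SD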
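Assay system: stable human MrgX1 HEK293 cell line. Quantity: 15,000 cells per well. Schedule: cells plated overnight, dye loaded 0.5 h 37 °C, 0.5 h room temperature. Detection: Fluo-4 NW calcium-flux fluorescence, kinetic read. Read-out basis: peak-minus-minimum fluorescence over baseline, converted to B scores. Control set: positive and negative control wells on each plate.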
MrgX1 antag conf: human MrgX1 receptor antagonism, re-confirmation screen; MrgX1-HEK293, BAM8-22 calcium flux, Fluo-4; active compounds read low; AID 602420; remaining BAM8-22 calcium response % of control (active compounds read low), % at 10 µM; shares compounds with MrgX1 antagonist; 19% of 2,300 active;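 active = remaining agonist calcium response no higher than 100% minus 3 SD of agonist-only control wells, with starting fluorescence near control levels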;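 note: agonist BAM8-22 given at a near maximal EC90 to ECmax level; peak minus minimum fluorescence divided by baseline after agonist addition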
HEK293 Ca flux: counter-screen for MrgX1 antagonists: effect in parental HEK293 cells; shares compounds with MrgX1 antagonist; Fluo-4 calcium fluorescence, FDSS; fluorescence ratio F(max-min)/F0 at 10 µM; 2% of 4,000 active; AID 624111;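 active = duplicate-averaged calcium fluorescence ratio at least three times the standard deviation of buffer wells, a nonspecific response in parental cells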
HEK293 Ca counter: activity in parental HEK293 cells without MrgX1; 0.4% of 4,000 active; fluorescence ratio F(max-min)/F0 at 10 µM; parental HEK293 calcium flux, Fluo-4 fluorescence ratio; active compounds read high; shares compounds with MrgX1 antagonist;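 active = calcium fluorescence ratio, averaged over duplicates, at least 3 SD of the buffer-well ratio, meaning a nonspecific response in receptor-free cells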;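 note: untransfected parental HEK293 lacking MrgX1 used as counterscreen for MrgX1 allosteric activators; fluorescence change taken during the second addition on a kinetic imager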
HEK293 Ca cntr2: counter-screen for MrgX1 activators: effect in parental HEK293 cells; shares compounds with MrgX1 antagonist; 8.7% of 4,000 active; fluorescence ratio F(max-min)/F0 at 10 µM; Fluo-4 calcium fluorescence (FDSS); active compounds read high;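 active = calcium fluorescence ratio at least three times the spread of buffer wells, meaning a non-specific response in parental cells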
* = called active by the depositor; i = inactive; . = not tested or not shown. This is a sample that favours compounds with a hit; in the whole collection about 4.5% have one here.

SMILES	MrgX1 antagonist	PHOSPHO1 inh	MrgX1 PAM	RGS4 act	RGS4 inh	MrgX1 ag	MrgX1 antag conf	HEK293 Ca flux	HEK293 Ca counter	HEK293 Ca cntr2
COC(=O)c1c(NC(=O)c2ccco2)sc(C)c1C	-7.7*	-6	i	i	i	i	81%*	i	i	i
CCc1ccc(N2CC(C(=O)Nc3nccs3)CC2=O)cc1 (stereo not drawn)	-5*	-19	i	i	i	i	i	i	i	i
O=C(NCc1ccco1)C1CCCN1C(=O)Nc1ccccc1Cl (stereo not drawn)	-12*	37	i	i	i	i	i	i	i	i
COCCNC(=O)c1c[nH]c2ccc(S(=O)(=O)N(C)c3ccc(C)c(C)c3)cc2c1=O	i	31	i	i	i	i	.	.	.	.
CCCC(=O)Nc1cccc(NC(=O)c2cccc([N+](=O)[O-])c2C)c1	i	3	i	i	i	i	.	.	.	.
CCc1nnc(SCC(=O)Nc2ccc(N3CCOCC3)cc2)n1C	-5.6*	33	i	i	i	i	i	i	i	i
Cc1ccc(N(CC(=O)NC2CCCC2)C(=O)CNC(=O)c2cccs2)c(C)c1	i	24	i	i	i	i	.	.	.	.
COc1ccc2c(=O)c(N3C(=O)c4ccccc4C3=O)c(C)oc2c1	-5.2*	10	i	i	i	i	i	i	i	i
CSCCC(N=C(NS(=O)(=O)c1ccc(C)cc1)c1ccccc1)C(=O)O (stereo not drawn)	i	24	i	i	i	i	.	.	.	.
COc1ccc(/C=C/C=N/NC(=O)COc2ccc(OC)cc2)cc1	i	21	i	i	i	i	.	.	.	.
COc1ccccc1/C=N/NC(=O)c1ccc(NC(=O)c2cccc([N+](=O)[O-])c2)cc1	i	16	i	i	i	i	.	.	.	.
CC1CCN(C(C(=O)Nc2ccc(C(C)C)cc2)c2ccc3c(c2)OCO3)CC1 (stereo not drawn)	-5.4*	9	i	i	i	i	i	i	i	i
CCN(CC(=O)Nc1c(F)cccc1F)C(=O)c1cc(S(=O)(=O)N(CC)CC)ccc1N1CCCCC1	i	-5	i	i	i	i	.	.	.	.
O=C(O)c1ccc(NC2=C(Cl)C(=O)c3ccccc3C2=O)cc1	-18*	58	i	-7.3*	i	i	14%*	i	i	i
COC(CNC(=O)C1CCN(S(=O)(=O)c2cccc3nsnc23)CC1)OC	i	-4	i	i	i	i	.	.	.	.
Cc1ccc(/C=C/C(=O)NCC2COc3ccccc3O2)o1 (stereo not drawn)	i	-8	i	i	i	i	.	.	.	.
Cc1ccc(S(=O)(=O)N2CCN(C(=O)C3CSC4(C)CCC(=O)N34)CC2)cc1C (stereo not drawn)	i	.	i	i	i	i	.	.	.	.
CC(=O)c1sc(NC(=O)CN2C(=O)NC3(CCCC3)C2=O)nc1-c1ccccc1	-6.4*	.	i	i	i	i	i	i	i	i
Cc1nn(Cc2c(F)c(F)c(F)c(F)c2F)c(C)c1NC(=O)c1nn(C)c(C)c1Br	i	33	i	i	i	i	.	.	.	.
COc1ccc(OCC(=O)Nc2ccc(C(=O)Nc3ccccc3C(=O)O)cc2)cc1	i	29	i	i	i	i	.	.	.	.
COc1ccc(S(=O)(=O)N2CCN(C(=O)Nc3ccccc3OC)CC2)cc1	i	27	i	i	i	i	.	.	.	.
Cc1ccc(CNC(=O)N[C@@H](Cc2ccccc2)C(=O)O)cc1	-7.2*	-8	i	i	i	i	i	i	i	i
CC(NC(=O)NC(N)=O)(C(F)(F)F)C(F)(F)F	-5.2*	27	i	i	i	i	i	i	i	i
CC(C)CCn1cnc2c([nH]c3cccc(Cl)c32)c1=O	-5.8*	-11	i	i	i	i	i	i	i	i
CCn1c(SCC(=O)NC2CCCCC2)nc2ccccc2c1=O	i	38	i	i	i	i	.	.	.	.
SMILES	MrgX1 antagonist	PHOSPHO1 inh	MrgX1 PAM	RGS4 act	RGS4 inh	MrgX1 ag	MrgX1 antag conf	HEK293 Ca flux	HEK293 Ca counter	HEK293 Ca cntr2
CCOC(=O)c1sc(N=NC2=C(O)CC(C)(C)CC2=O)c(C(=O)OCC)c1C	i	48	i	i	i	i	.	.	.	.
O=C(Nc1nc(-c2ccccc2)cs1)c1ccc(=O)[nH]c1	-4.8*	4	i	i	i	i	i	i	i	i
COc1cc(C(=O)NCC2CCCN2S(=O)(=O)c2cccs2)cc(OC)c1OC (stereo not drawn)	-7.7*	.	i	i	i	i	i	i	i	i
COc1cc(CNn2cn[nH]c2=S)ccc1OCC(=O)NC(C)(C)C	-4.6*	-70	i	i	i	i	i	i	i	i
Cc1n[nH]c(C)c1CCC(=O)N/N=C/c1c(C)[nH]c2ccccc12	i	32	i	i	i	i	.	.	.	.
CN(CCCOc1ccccc1Br)Cc1ccccc1	-6*	44	i	i	i	i	i	i	i	i
OCC1(CCc2ccccc2)CCN(C/C=C/c2ccccc2)CC1	i	19	i	i	i	i	.	.	.	.
COc1ccc(C2SCCN2C(=S)Nc2ccc(F)cc2)cc1 (stereo not drawn)	i	-7	i	i	i	i	.	.	.	.
O=[N+]([O-])c1cccc(-c2csc(N/N=C/c3cccc(O)c3)n2)c1	i	-10	i	i	i	i	.	.	.	.
CCOC(=O)CCc1c(C)n[nH]c1C	i	16	i	i	i	i	.	.	.	.
COc1ccc(CCN(Cc2cc3ccc(C)cc3n3nnnc23)C(C)=O)cc1OC	i	-7	i	i	i	i	.	.	.	.
